Experiments:
Aspergillus flavus = assay: In vitro evaluation of minimum inhibitory concentration against Aspergillus flavus 19; assay type: functional; settings: Aspergillus flavus; read-out: MIC
Procedure, shortened: (§1)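 Stocks are 800 μg/mL in 50% ethanol. Each plate gets 10 μL of inoculum at 10^5 cfu/mL. Incubation at 25 °C, 48 h for yeasts and 120 h for dermatophytes and molds. Organisms are ATCC strains or clinical isolates.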

Candida albicans [1] = assay: Evaluation of In vitro antifungal activity against Candida albicans 60 by broth macro dilution method
Candida albicans [2] = assay: Evaluation of In vitro antifungal activity against Candida albicans C52 by broth macro dilution method; assay type: functional
Procedure, shortened: (§2)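 Yeast MIC and MFC by broth macrodilution per NCCLS M27-P in RPMI-1640 buffered with 0.165 M MOPS. Fluconazole in sterile water, other drugs in DMSO. C. parapsilosis ATCC 22019 is the reference strain in each run. MIC is the lowest concentration with turbidity ≤ the 80% inhibition standard. For MFC, 0.04 mL from clear tubes is plated on Sabouraud agar; MFC is the lowest concentration giving ≤1 colony.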

Cryptococcus neoformans [3] = assay: Evaluation of In vitro antifungal activity against Cryptococcus neoformans 87 by broth macro dilution method; assay type: functional; procedure, shortened: as §2
Mus sp. [4] = assay: In vivo evaluation of % survival rate after peroral administration on 9th day at dose 0.5 mg/kg; assay type: functional; settings: Mus sp., po
Pichia kudriavzevii [5] = assay: Evaluation of In vitro antifungal activity against Candida krusei 70 by broth macro dilution method; assay type: functional; procedure, shortened: as §2
Aspergillus niger = assay: In vitro evaluation of minimum inhibitory concentration against Aspergillus niger 18; assay type: functional; settings: Aspergillus niger; read-out: MIC; procedure, shortened: as §1
Candida albicans [6] = assay: Evaluation of In vitro antifungal activity against Candida albicans ATCC 10231 by broth macro dilution method; assay type: functional; procedure, shortened: as §2
Kluyveromyces marxianus = assay: Evaluation of In vitro antifungal activity against Candida pseudotropicalis ATCC 28838 by broth macro dilution method; assay type: functional; procedure, shortened: as §2
Candida tropicalis [7] = assay: Evaluation of In vitro antifungal activity against Candida tropicalis 50 by broth macro dilution method; assay type: functional; procedure, shortened: as §2
Mus sp. [8] = assay: In vivo evaluation of % survival rate after peroral administration on 3rd day at dose 0.5 mg/kg; assay type: functional; settings: route oral
Candida tropicalis [9] = assay: Evaluation of In vitro antifungal activity against Candida tropicalis 2.11 by broth macro dilution method; assay type: functional; procedure, shortened: as §2
Candida albicans [10] = assay: Evaluation of […] antifungal activity against Candida albicans 60 by broth macro dilution method; assay type: functional; procedure, shortened: as §2
Mus sp. [11] = assay: In vivo evaluation of % survival rate after peroral administration on 3rd day at dose 1 mg/kg; assay type: functional; settings: Mus sp., po
Candida albicans [12] = assay: Evaluation of In vitro antifungal activity against Candida albicans 76 by broth macro dilution method; assay type: functional; procedure, shortened: as §2
Mus sp. [13] = assay: In vivo evaluation of % survival rate after peroral administration on 5th day at dose 1 mg/kg; assay type: functional; settings: Mus sp., po
Candida parapsilosis [14] = assay: Evaluation of In vitro antifungal activity against Candida parapsilosis C74 by broth macro dilution method; assay type: functional; settings: Lodderomyces parapsilosis; procedure, shortened: as §2
Mus musculus = assay: In vivo evaluation of % survival rate after peroral administration on 7th day at dose 0.5 mg/kg; assay type: functional; settings: Mus musculus, po
Candida parapsilosis [15] = assay: In vitro evaluation of minimum inhibitory concentration against Candida parapsilosis 61; assay type: functional; settings: Lodderomyces parapsilosis; read-out: MIC; procedure, shortened: as §1
Mus sp. [16] = assay: In vivo evaluation of % survival rate after peroral administration on 9th day at dose 1 mg/kg; assay type: functional; settings: route oral, 1 mg/kg
Candida albicans [17] = assay: Evaluation of In vitro antifungal activity against Candida albicans C56 by broth macro dilution method; assay type: functional; procedure, shortened: as §2
Candida albicans [18] = assay: Evaluation of In vitro antifungal activity against Candida albicans 31 by broth macro dilution method; assay type: functional; procedure, shortened: as §2
Pichia kudriavzevii [19] = assay: In vitro evaluation of minimum inhibitory concentration against Candida krusei 70; assay type: functional; settings: Pichia kudriavzevii; read-out: MIC; procedure, shortened: as §1
Trichophyton benhamiae = assay: In vitro evaluation of minimum inhibitory concentration against Trichophyton mentagrophytes 23; assay type: functional, Arthroderma benhamiae; settings: Trichophyton benhamiae; read-out: MIC; procedure, shortened: as §1
Candida parapsilosis [20] = assay: Evaluation of In vitro antifungal activity against Candida parapsilosis 2.07 by broth macro dilution method; assay type: functional; settings: Lodderomyces parapsilosis; procedure, shortened: as §2
Nannizzia gypsea = assay: In vitro evaluation of minimum inhibitory concentration against Microsporum gypseum 22; assay type: functional; settings: Nannizzia gypsea; read-out: MIC; procedure, shortened: as §1
Candida parapsilosis [21] = assay: Evaluation of In vitro antifungal activity against Candida parapsilosis ATCC 141095 by broth macro dilution method; assay type: functional; settings: Lodderomyces parapsilosis; procedure, shortened: as §2
Trichophyton rubrum = assay: In vitro evaluation of minimum inhibitory concentration against Trichophyton rubrum 90; assay type: functional; settings: Trichophyton rubrum; read-out: MIC; procedure, shortened: as §1
Candida albicans [22] = assay: Evaluation of In vitro antifungal activity against Candida albicans 406 by broth macro dilution method; assay type: functional; procedure, shortened: as §2
Rattus norvegicus = assay: In vivo evaluation of antifungal activity against vaginal candidosis in rat at dose 0.25 mg/kg on 15th day; assay type: functional
Procedure, shortened: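 Groups of 10 female Wistar rats given estradiol 25 mg/kg sc on day -5, infected intravaginally with C. albicans by sterile swab on day 0; infection confirmed on day 3 by swab culture (TSB, then Sabouraud agar). Oral dosing once daily on days 3, 4, 5; vehicle controls. Vaginal swabs cultured on days 10 and 15; read-out % cured (culture-negative).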

Pichia kudriavzevii [23] = assay: Evaluation of In vitro antifungal activity against Candida krusei C64 by broth macro dilution method; assay type: functional; procedure, shortened: as §2
[24] = tested on: Meyerozyma guilliermondii; assay: Evaluation of In vitro antifungal activity against Candida guilliermondii 26 by broth macro dilution method; assay type: functional; procedure, shortened: as §2
Mus sp. [25] = assay: In vivo evaluation of % survival rate after peroral administration on 5th day at dose 0.5 mg/kg; assay type: functional; settings: route oral
Candida albicans [26] = assay: Evaluation of In vitro antifungal activity against Candida albicans 2.01 by broth macro dilution method; assay type: functional; procedure, shortened: as §2
Mus sp. [27] = assay: In vivo evaluation of % survival rate after peroral administration on 7th day at dose 1 mg/kg; assay type: functional; settings: route oral, 1 mg/kg
Aspergillus fumigatus = assay: In vitro evaluation of minimum inhibitory concentration against Aspergillus fumigatus 33; assay type: functional; settings: Aspergillus fumigatus; read-out: MIC; procedure, shortened: as §1
Candida albicans [28] = assay: In vitro evaluation of minimum inhibitory concentration against Candida albicans 76; assay type: functional; procedure, shortened: as §1
Cryptococcus neoformans [29] = assay: Evaluation of In vitro antifungal activity against Cryptococcus neoformans 74 by broth macro dilution method; assay type: functional; procedure, shortened: as §2
Microsporum canis = assay: In vitro evaluation of minimum inhibitory concentration against Microsporum canis 47; assay type: functional; settings: Microsporum canis; read-out: MIC; procedure, shortened: as §1
Candida parapsilosis [30] = assay: Evaluation of In vitro antifungal activity against Candida parapsilosis C292 by broth macro dilution method; assay type: functional; settings: Lodderomyces parapsilosis; procedure, shortened: as §2
[31] = tested on: Meyerozyma guilliermondii; assay: In vitro evaluation of minimum inhibitory concentration against Candida guilliermondii 26; assay type: functional; settings: Meyerozyma guilliermondii; read-out: MIC; procedure, shortened: as §1
Nakaseomyces glabratus = assay: Evaluation of In vitro antifungal activity against Torulopsis glabrata 78 by broth macro dilution method; assay type: functional; procedure, shortened: as §2

C[C@H]1N(C(=O)c2ccc(C(F)(F)F)cc2)C[C@H](O)O[C@@]1(Cn1cncn1)c1ccc(F)cc1F (stereo in doubt; (-)-39a)
80 µg/mL: MIC (Nannizzia gypsea) | MIC (Aspergillus fumigatus) | MIC [31]
2 µg/mL: MIC (Candida parapsilosis [14]) | MIC (Candida albicans [26]) | MFC (Cryptococcus neoformans [29])
0.5 µg/mL: MIC (Candida albicans [2]) | MIC (Candida albicans [6]) | MIC (Candida albicans [18])
4 µg/mL: MIC (Cryptococcus neoformans [3]) | MIC (Candida parapsilosis [20])
80%: survival at 0.5 mg/kg (Mus musculus)
8 µg/mL: MIC (Candida parapsilosis [30])
64 µg/mL: MFC (Kluyveromyces marxianus) | MIC (Candida tropicalis [9])
32 µg/mL: MFC (Candida parapsilosis [14]) | MIC [24]
> 80 µg/mL: MIC (Aspergillus flavus) | MIC (Aspergillus niger) | MIC (Pichia kudriavzevii [19]) | MIC (Trichophyton benhamiae)
> 64 µg/mL: MFC (Candida albicans [1]) | MFC (Candida albicans [2]) | MFC (Cryptococcus neoformans [3]) | MFC (Pichia kudriavzevii [5]) | MIC (Pichia kudriavzevii [5]) | MFC (Candida albicans [6]) | MFC (Candida tropicalis [7]) | MIC (Candida tropicalis [7]) | MFC (Candida tropicalis [9]) | MFC (Candida albicans [12]) | MFC (Candida albicans [17]) | MFC (Candida albicans [18]) | MFC (Candida parapsilosis [20]) | MFC (Candida parapsilosis [21]) | MIC (Candida parapsilosis [21]) | MFC (Candida albicans [22]) | MFC (Pichia kudriavzevii [23]) | MIC (Pichia kudriavzevii [23]) | MFC [24] | MFC (Candida albicans [26]) | MFC (Candida parapsilosis [30]) | MFC (Nakaseomyces glabratus) | MIC (Nakaseomyces glabratus)
1 µg/mL: MIC (Candida albicans [10]) | MIC (Candida albicans [12]) | MIC (Candida albicans [17]) | MIC (Candida albicans [22])
40%: survival at 0.5 mg/kg (Mus sp. [4])
0.25 µg/mL: MIC (Cryptococcus neoformans [29])
10 µg/mL: MIC (Candida albicans [28])
40 µg/mL: MIC (Candida parapsilosis [15]) | MIC (Trichophyton rubrum) | MIC (Microsporum canis)
100%: survival at 0.5 mg/kg (Mus sp. [8]) | survival at 1 mg/kg (Mus sp. [11]) | survival at 1 mg/kg (Mus sp. [13]) | Survival (Mus sp. [16]) | Cure rate (Rattus norvegicus) | survival at 0.5 mg/kg (Mus sp. [25]) | Survival (Mus sp. [27])
